From PubChem
Most compounds without a hit are left out; they make up all but 1.7% or so of the library.
NTR1 agonist – NTR1 (human) agonism | activation, % at 20 µM | NTR1-U2OS beta-arrestin-GFP spot imaging, agonist mode | P30989 | AID 493036 | actives 0.17% (n = 330,000);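 active = activation at or above 40% of the spot to cytoplasm intensity ratio, with at least 20 cells analyzed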;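 also: 0% = DMSO without peptide and 100% = 100 nM NTR1 peptide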
CaV13 FRET inh – Primary screen for inhibitors of IQ motif and Ca2+-dependent inactivation inhibitor domain binding in CACNA1D, Förster resonance energy transfer in living cells, …; HEK cells, CFP/YFP FRET ICDI-IQ, plate reader, 10 min; percent FRET-ratio fall versus neutral wells; inhibition, % at 12.3 µM; actives 0.098% (n = 340,000); AID 743397;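 active = mean replicate inhibition of at least 30% and at least 1% of replicates passing that level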;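 also: 0% = median of the neutral control wells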
SR-BI HDL uptake – inhibitors of mouse SR-BI mediated HDL lipid uptake; inhibition, % at 12.5 µM; ldlA[mSR-BI] CHO cells, DiI-HDL uptake fluorescence, 3 h; actives 0.96% (n = 320,000); Q61009; AID 488896;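 active = mean replicate inhibition of at least 70% and a set share of replicates each scoring 70 or more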;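 also: 0% = median of neutral control wells and 100% = median of positive control wells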
Target sequence (Q61009 whole entry, looked up): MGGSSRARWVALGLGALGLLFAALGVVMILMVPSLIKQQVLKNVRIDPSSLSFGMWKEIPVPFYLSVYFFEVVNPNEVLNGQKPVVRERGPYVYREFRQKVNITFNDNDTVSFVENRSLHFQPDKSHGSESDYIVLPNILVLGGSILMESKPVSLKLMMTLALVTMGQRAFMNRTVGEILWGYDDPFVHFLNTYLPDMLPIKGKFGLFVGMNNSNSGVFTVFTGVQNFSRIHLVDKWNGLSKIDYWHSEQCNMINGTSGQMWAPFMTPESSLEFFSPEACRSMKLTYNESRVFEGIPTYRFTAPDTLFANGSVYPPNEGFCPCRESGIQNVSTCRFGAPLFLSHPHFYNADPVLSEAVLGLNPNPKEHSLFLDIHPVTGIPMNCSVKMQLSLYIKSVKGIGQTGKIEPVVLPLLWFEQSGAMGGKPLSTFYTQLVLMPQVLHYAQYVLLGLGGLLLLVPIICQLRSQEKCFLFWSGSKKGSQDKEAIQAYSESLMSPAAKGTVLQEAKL
Vif inh – inhibitors of HIV Vif. AID 602346. actives 0.35% (n = 340,000). inhibition, % at 7.49 µM. HEK293T cells, Vif self-association by quenched fluorescence, imaging, 24 h; in the data active = inhibition above about 50%, passing the limit was not always enough
SR-BI uptake up – activators of SR-BI mediated HDL lipid uptake. CHO ldlA[mSR-BI] cells, DiI-HDL uptake fluorescence, 3 h; 100 = double the neutral-control signal. activation, % at 12.5 µM. actives 0.096% (n = 320,000). AID 504775;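 active = mean replicate activation of at least 60% and every replicate at or above 60%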;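 also: 0% = median plate neutral-control signal and 100% = twice that signal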
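Test system: SR-BI-overexpressing, LDLR-lacking CHO cells; Also added: labelled HDL, 10 µg/mL; Measured by: bottom-read cell fluorescence after medium removal, ex 550/em 595 nm; Timing: 3 h uptake period with compound, 37 °C; Buffer or medium: F12, 0.5% BSA, 25 mM HEPES; Doses: single compound concentration, delivered by pin transfer.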
V-ATPase pHluor – yeast V-ATPase proton transport regulation by pHLuorin; actives 0.37% (n = 350,000); S. cerevisiae, pHLuorin cytosolic pH fluorescence; response, % at 10 µM; in the data active = response mostly above about 7.3%, no sharp cut-off; inactive = mostly below about 5.4%; also: actives read high
V-ATPase pH SP – yeast V-ATPase proton transport regulation. shares compounds with V-ATPase pHluor. S. cerevisiae pHLuorin cytosolic pH. response, % at 10 µM. actives 2% (n = 980). AID 602197; in the data active = response above about 24%;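 also: plate controls were vehicle wells for no effect and positive control wells for full effect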
Active calls of the source: *; / = not tested or not shown.

SMILES	NTR1 agonist	CaV13 FRET inh	SR-BI HDL uptake	Vif inh	SR-BI uptake up	V-ATPase pHluor	V-ATPase pH SP
O=C(CSc1n[nH]c(-c2ccco2)n1)Nc1ccccc1Cl	-0.1	-5.5	/	7.3	/	12.0*	-2.5
CC1=NN(c2nc(N)nc(/C(C#N)=C/c3ccc([N+](=O)[O-])o3)n2)C(C)(C)C1	/	-6.7	-2.5	-6.6	2.5	47.6*	0.0
O=C(N/N=C/c1ccc(-c2cccc([N+](=O)[O-])c2)o1)c1ccccc1O	10.5	11.4	22.9	-0.3	-22.9	0.0	/
ON=C1c2ccccc2-c2ccccc21	0.0	-19.8	/	4.9	/	-0.6	/
COc1ccc(/C(C)=N/NC(=O)c2ccncc2)cc1[N+](=O)[O-]	0.3	-6.5	-0.8	15.9	0.8	-5.0	/
O=C(CSc1n[nH]c(-c2ccco2)n1)Nc1ccccc1F	-0.9	-2.7	-6.5	6.6	6.5	-0.3	/
COc1cc(OC)cc(C(=O)N[C@H](C(=O)Nc2nc(-c3ccc(OC)c(OC)c3)cs2)C(C)C)c1	4.6	-3.2	/	/	/	-3.2	/
CSc1nc(N)c(NC(=O)c2ccc(Br)o2)c(=O)[nH]1	0.9	-3.4	1.1	/	-1.1	11.1*	2.6
CC(C)C[C@H](NC(=O)OC(C)(C)C)C(=O)N[C@@H](CO)[C@H](O)[C@@H]1C[C@@H]1C(=O)NC1CCCCC1	0.4	-10.3	-9.0	/	9.0	25.8*	1.6
CCc1ccc(CNC(=O)c2nn(C)c3c2CS(=O)(=O)c2ccccc2-3)cc1	1.7	-1.8	13.5	27.1	-13.5	-1.1	/
CC1CCCC(NC(=S)Nc2cccc(S(=O)(=O)N(C)C)c2)C1C (stereo not given)	-0.3	-6.1	6.7	-9.4	-6.7	8.2*	5.4
CCNC(=O)COC(=O)CCC(=O)c1ccc(F)cc1	0.7	-6.8	/	-4.7	/	0.8	1.3
CSc1nccc(N2CCN(c3ccc(F)cc3)CC2)n1	1.3	0.9	23.2	-4.9	-23.2	11.0*	-1.2
CCN1C(=O)/C(=C2/Sc3ccc(OC)cc3N2C)SC1=Nc1ccc(OC)cc1	0.4	-4.9	57.5	12.2	-57.5	-2.5	/
CC1CC(C)CN(C(=O)CN2C(=O)NC3(CCCCCC3)C2=O)C1 (stereo not given)	-0.7	-5.9	14.8	-9.1	-14.8	11.9*	2.6
COc1ccc(NC(=O)Cn2c(=O)n(CCC(=O)NCC3CCCO3)c(=O)c3cc(OC)c(OC)cc32)cc1 (stereo not given)	-1.3	-7.3	8.3	-11.9	-8.3	-1.1	/
CC(Oc1cccc2cccnc12)C(=O)N/N=C/c1ccc2c(c1)OCO2 (stereo not given)	-0.3	-1.4	/	-5.5	/	7.0*	1.6
O=C(CCSC1=NCCCN1)c1ccc(F)cc1	/	-6.7	-2.0	14.8	2.0	25.4	45.2*
O=C1NC(=O)C(c2ccccc2)(C2CCCC2)N1 (stereo not given)	/	-8.8	4.4	3.5	-4.4	-1.1	/
COc1ccc(/C=C/C(=O)NC(=S)Nc2cc3oc4ccccc4c3cc2OC)cc1	0.1	-2.6	-13.6	5.2	13.6	0.2	/
O=C(NC1CCCC1)c1cccc2c1C(=O)c1ccc(N3CCCCC3)cc1S2(=O)=O	0.1	-31.9	37.0	28.8	-37.0	-9.1	/
Cc1ccc(S(=O)(=O)N2CCN(C(=O)COC(=O)CCOc3ccccc3C)CC2)cc1	2.1	-13.7	5.0	1.2	-5.0	11.8*	2.5
CCOC(=O)N=Nc1c2ccccc2c2nc3no[nH]c3nc12	8.9	-6.8	19.7	-4.8	-19.7	21.8*	117.8*
COc1ccc(/C=N/NC(=O)c2cccc3ccccc23)c(OC)c1OC	2.0	-1.2	/	-8.1	/	-5.7	/
Cc1cc(=O)oc2cc(OCC(=O)NC3CC(C)(C)NC(C)(C)C3)ccc12	1.8	-13.9	3.0	-6.5	-3.0	10.9*	-0.5
SMILES	NTR1 agonist	CaV13 FRET inh	SR-BI HDL uptake	Vif inh	SR-BI uptake up	V-ATPase pHluor	V-ATPase pH SP
CCC1Oc2ccc(C)cc2N(CC(=O)N2CCOCC2)C1=O (stereo not given)	-1.4	-2.3	-0.7	5.9	0.7	3.8	/
Cc1cc(C(=O)CC#N)c(C)n1-c1ccc(OC(F)F)cc1	-0.8	/	-9.3	-4.1	9.3	-2.8	/
NC(N)=NN=C1c2ccccc2-c2ccccc21	-1.0	-19.7	-9.9	-10.2	9.9	200.6*	-5.0
Cn1nnnc1Sc1c(Cl)cccc1[N+](=O)[O-]	-0.1	-5.3	-26.8	0.0	26.8	7.8*	2.7
O=C(NC1=NCCS1)c1cccc(F)c1	-0.5	-2.3	/	2.2	/	-2.5	-1.7
CCc1ccc(C(C(=O)NC2CCCC2)N(C(=O)/C=C/C(=O)Nc2cc(C)on2)c2ccccc2C)cc1 (stereo not given)	22.5	-5.4	-7.4	3.8	7.4	10.1*	1.9
CCOCCOC(=O)c1[nH]c2c(c1C)C(=O)CC(c1ccc(OC)c(OC)c1)C2 (stereo not given)	-0.5	-19.7	38.9	-10.8	-38.9	0.3	/
O=C(COC(=O)c1cccc(S(=O)(=O)NCc2ccccc2)c1)NC1CC1	-0.5	-5.6	-7.1	-0.4	7.1	2.6	/
CCCOc1ccc(N2CC(C(=O)NC3=NCCS3)CC2=O)cc1 (stereo not given)	0.8	-5.2	-6.9	6.4	6.9	-4.0	/
O=C(NC1CCCC1)c1ccc2c(c1)N(Cc1ccc(F)cc1)CCS2	1.1	-15.7	37.8	1.1	-37.8	-2.3	/
Cc1ccc(S(=O)(=O)C=CS(=O)(=O)c2ccc(C)cc2)cc1	/	-14.1	/	16.8	/	20.1*	114.8*
O=C(NCC1CCCCC1)c1ccccc1[N+](=O)[O-]	1.6	-5.0	-14.6	-2.2	14.6	12.6*	1.1
NS(=O)(=O)c1ccc(CCNC(=O)CCNC(=O)c2ccco2)cc1	-0.1	-2.5	/	15.1	/	-3.7	/
CCCCn1c(=O)c(C(=O)OCC)c(O)c2ccccc21	-2.0	-2.4	-22.8	-1.4	22.8	9.8*	2.9
O=C(NCc1ccc(F)cc1)c1cc2c(cc1Cl)N1CCCCCC1=NS2(=O)=O	5.7	-2.8	-12.3	13.6	12.3	5.0	/
C/C(=N\O)C(C)(C)Nc1cccc(Br)c1	-0.5	-19.0	6.6	-13.3	-6.6	15.6*	3.9
Cc1ccc(-c2nc(NC(=O)c3nn(C)cc3[N+](=O)[O-])sc2C)cc1	39.2	-6.3	51.9	/	-51.9	2.4	/
CC(CN1CCOCC1)OC(=O)Cc1ccc(Cl)cc1 (stereo not given)	0.0	-5.8	-22.3	-2.6	22.3	11.5*	2.3
CN(C)c1ccc(C=C2C=Cc3ccccc32)cc1	/	-6.7	37.6	1.3	-37.7	12.2*	-3.0
O=C1CC(C(=O)N2CCc3ccccc32)CN1c1ccc(F)cc1 (stereo not given)	-1.6	-3.3	10.8	-4.6	-10.8	0.7	/
O=C(O)c1ccc(-c2nc(-c3ccccc3)c(-c3ccccc3)[nH]2)cc1	1.0	-3.1	2.3	/	-2.3	-1.2	/
COCc1[nH]nc2c1C(c1ccc3c(c1)OCO3)N(Cc1ccccc1)C2=O (stereo not given)	/	-4.1	/	/	/	/	/
